ChEMBL document CHEMBL3124872, “Discovery and early development of TMC647055, a non-nucleoside inhibitor of the hepatitis C virus NS5B polymerase” (J Med Chem, 2014)
Calls of active or inactive are those of the source. The rule behind the calls is not given here.

Columns and labels:
[1] = Binding affinity to Hepatitis C virus genotype 3a NS5B by surface plasmon resonance analysis; set-up: species or system Hepatitis C virus subtype 3a
How it was run: (§1)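 Surface plasmon resonance binding to NS5B polymerase of the stated genotype; association and dissociation rate constants measured, from which Kd and residence half-life were derived; median Kd reported.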

Homo sapiens [2] = assay: Toxicity in human assessed as effect on appetite at 300 to 1250 mg, po bid for 5 days followed by morning dose on day 6; format: organism-based; details: in vivo, 120 h
How it was run: (§2)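 Healthy volunteers given oral b.i.d. doses of 300, 1000 or 1250 mg for 5 days plus a morning dose on day 6, in hydroxypropyl-β-cyclodextrin vehicle; adverse events, laboratory parameters, vital signs, food consumption, appetite, ECG and plasma 4-β-hydroxycholesterol (CYP3A4 induction marker) monitored.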

Hepatitis C virus [3] = assay: Antiviral activity against Hepatitis C virus genotype 1a infected in human assessed as log10 reduction in HCV RNA level at 500 mg, po bid for 5 days followed by morning dose on day 6 relative to control; format: functional, Hepacivirus hominis, subtype 1a
How it was run: (§3)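 Oral b.i.d. dosing of HCV genotype 1-infected patients at 500 mg or 1000 mg for 5 days, plus a morning dose on day 6, in hydroxypropyl-β-cyclodextrin vehicle. Read-out was the median maximum decrease in plasma HCV RNA from baseline (log10), using patients with HCV RNA data available up to Day 6.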

Hepatitis C virus [4] = assay: Antiviral activity against Hepatitis C virus genotype 4a infected in human HuH7 by transient replicon assay; format: functional, organism-based, Hepacivirus hominis; details: Huh-7
How it was run: (§4)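 Transient replicon assay using chimeric replicons whose NS5B region is derived from patient isolates of the stated genotype.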

Homo sapiens [5] = assay: Toxicity in human assessed as grade-4 adverse events at 300 to 1250 mg, po bid for 5 days followed by morning dose on day 6; format: organism-based; details: in vivo, 120 h
How it was run: (§5)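 Oral b.i.d. dosing for 5 days plus a single morning dose on day 6, in a hydroxypropyl-β-cyclodextrin vehicle. Healthy volunteers received 300, 1000 or 1250 mg; HCV genotype 1-infected patients received 500 or 1000 mg. Monitoring covered adverse events graded by severity, laboratory parameters, vital signs, food consumption, appetite and ECG.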

[6] = Cytotoxicity against HEK293T cells after 3 days by resazurin-based fluorescence analysis; format: cell-based, HEK-293T; details: human
[7] = Selectivity ratio of EC50 for Hepatitis C virus genotype 2b to EC50 for wild-type Hepatitis C virus Con 1b; format: functional
How it was run: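 Transient replicon assay using chimeric replicons carrying NS5B from genotype 2a or 2b patient isolates. EC50 was compared with that against the genotype 1b replicon.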

Hepatitis C virus [8] = assay: Antiviral activity against Hepatitis C virus genotype 1a infected in human assessed as reduction in plasma HCV RNA level administered for 10 days measured on day 11; format: functional, organism-based; details: Hepacivirus hominis, subtype 1a
How it was run: (§6)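 HCV genotype 1a- and 1b-infected patients received oral 1000 mg b.i.d. together with an NS3/4A protease inhibitor at 150 mg q.d. for 10 days. The read-out was the median decrease in plasma HCV RNA (log10 IU/mL) at day 11.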

Homo sapiens [9] = assay: Toxicity in HCV genotype 1-infected patient assessed as effect on vital signs at 500 to 1000 mg, po bid for 5 days followed by morning dose on day 6; format: organism-based; details: in vivo, 120 h
How it was run: (§7)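 HCV genotype 1-infected patients given oral b.i.d. doses of 500 or 1000 mg for 5 days plus a morning dose on day 6, in hydroxypropyl-β-cyclodextrin vehicle; adverse events with grading, laboratory parameters, vital signs, food consumption, appetite and ECG monitored.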

Hepatitis C virus [10] = assay: Antiviral activity against Hepatitis C virus harboring NS5B C316Y mutant infected in human HuH7 by luciferase reporter gene assay; format: functional, organism-based; details: Hepacivirus hominis; Huh-7
Hepatitis C virus [11] = assay: Antiviral activity against Hepatitis C virus genotype 1b infected in human HuH7 cells after 72 hrs by luciferase reporter gene assay; format: functional, organism-based, Hepacivirus hominis; details: Huh-7, 72 h
Homo sapiens [12] = assay: Toxicity in human assessed as effect on vital signs at 300 to 1250 mg, po bid for 5 days followed by morning dose on day 6; format: organism-based; details: in vivo, 120 h; how it was run: as §2
[13] = Binding affinity to Hepatitis C virus Con 1b wild-type NS5B by surface plasmon resonance analysis; set-up: species or system Hepatitis C virus (isolate Con1); how it was run: as §1
Hepatitis C virus [14] = assay: Antiviral activity against Hepatitis C virus harboring NS5B S96T mutant infected in human HuH7 by luciferase reporter gene assay; format: functional, organism-based; details: Hepacivirus hominis; Huh-7
Homo sapiens [15] = assay: Drug metabolism in human assessed as CYP3A4-induced 4-beta-hydroxycholesterol level at 300 to 1250 mg, po bid for 5 days followed by morning dose on day 6; format: ADME, organism-based; details: in vivo, 120 h; how it was run: as §2
Hepatitis C virus [16] = assay: Antiviral activity against Hepatitis C virus genotype 6a infected in human HuH7 by transient replicon assay; format: functional, organism-based, Hepacivirus hominis; details: Huh-7; how it was run: as §4
Homo sapiens [17] = assay: Toxicity in HCV genotype 1-infected patient assessed as effect on food consumption at 500 to 1000 mg, po bid for 5 days followed by morning dose on day 6; format: organism-based; details: in vivo, 120 h; how it was run: as §7
Hepatitis C virus [18] = assay: Antiviral activity against Hepatitis C virus genotype 1b infected in human assessed as log10 reduction in HCV RNA level at 500 mg, po bid for 5 days followed by morning dose on day 6 relative to control; format: functional, Hepacivirus hominis; how it was run: as §3
Hepatitis C virus [19] = assay: Antiviral activity against Hepatitis C virus harboring […] A156V mutant infected in human HuH7 by luciferase reporter gene assay; format: functional, organism-based; details: Hepacivirus hominis; Huh-7
Homo sapiens [20] = assay: Toxicity in HCV genotype 1-infected patient assessed as effect on laboratory parameters at 500 to 1000 mg, po bid for 5 days followed by morning dose on day 6; format: organism-based; details: in vivo, 120 h; how it was run: as §7
[21] = Cytotoxicity against human MRC5 cells after 3 days by resazurin-based fluorescence analysis; format: cell-based
Hepatitis C virus [22] = assay: Antiviral activity against Hepatitis C virus genotype 1b infected in human assessed as log10 reduction in HCV RNA level at 1000 mg, po bid for 5 days followed by morning dose on day 6 relative to control; format: functional, Hepacivirus hominis; how it was run: as §3
Homo sapiens [23] = assay: Toxicity in HCV genotype 1-infected patient assessed as grade-3 adverse events at 500 to 1000 mg, po bid for 5 days followed by morning dose on day 6; format: organism-based; details: in vivo, 120 h; how it was run: as §7
Plasma = assay: Fraction unbound in human plasma; format: ADME, cell-free
Homo sapiens [24] = assay: Toxicity in human assessed as effect on laboratory parameters at 300 to 1250 mg, po bid for 5 days followed by morning dose on day 6; format: organism-based; details: in vivo, 120 h; how it was run: as §2
Hepatitis C virus [25] = assay: Antiviral activity against Hepatitis C virus genotype 1a infected in human HuH7-SG cells after 3 days by RT-PCR analysis; format: functional, organism-based, Hepacivirus hominis; details: subtype 1a, Huh-7, 72 h
Hepatitis C virus [26] = assay: Antiviral activity against Hepatitis C virus genotype 3a infected in human HuH7 by transient replicon assay; format: functional, organism-based, Hepacivirus hominis; details: Huh-7; how it was run: as §4
[27] = Binding affinity to His6-tagged Hepatitis C virus Con 1b NS5B delta21 RNA dependent RNA polymerase expressed in Escherichia coli Rosetta 2 (DE3) by surface plasmon resonance analysis; set-up: species or system Hepatitis C virus (isolate Con1); how it was run: as §1
Homo sapiens [28] = assay: Toxicity in human assessed as gastrointestinal side-effects at 300 to 1250 mg, po bid for 5 days followed by morning dose on day 6; format: organism-based; details: in vivo, 120 h; how it was run: as §5
Hepatitis C virus [29] = assay: Antiviral activity against Hepatitis C virus genotype 1b infected in human assessed as reduction in plasma HCV RNA level administered for 10 days measured on day 11; format: functional, organism-based; details: Hepacivirus hominis; how it was run: as §6
[30] = Cytotoxicity against African green monkey Vero E6 cells after 3 days by resazurin-based fluorescence analysis; format: cell-based; details: chlorocebus sabaeus
[31] = Cytotoxicity against human HuH7 cells; format: cell-based, Huh-7
Homo sapiens [32] = assay: Toxicity in human assessed as effect on ECG profile at 300 to 1250 mg, po bid for 5 days followed by morning dose on day 6; format: organism-based; details: in vivo, 120 h; how it was run: as §2
Hepatitis C virus [33] = assay: Antiviral activity against Hepatitis C virus genotype 2b infected in human HuH7 by transient replicon assay; format: functional, organism-based, Hepacivirus hominis; details: Huh-7; how it was run: as §4

With `COc1ccc2c(c1)C=C1Cn3c-2c(C2CCCCC2)c2ccc(cc23)C(=O)NS(=O)(=O)N(C)CCOCCN(C)C1=O` [TMC-647055] as the molecule, how does the Kd [1] read?
Its Kd is 6.1 nM.

And the Activity (Homo sapiens [2])?
The Activity was “Non-toxic”.

What about the FC (Hepatitis C virus [3]) of the same molecule?
The FC was 1.4.

What about the EC50 (Hepatitis C virus [4]) of the same molecule?
Its EC50 is 97 nM.

What about the Activity (Homo sapiens [5]) of the same molecule?
The Activity was “Non-toxic”.

What about the CC50 at 72 h [6] of the same molecule?
Its CC50 at 72 h is over 50000 nM.

And the “Ratio EC50” value [7]?
The value was over 200.

What about the Activity (Hepatitis C virus [8]) of the same molecule?
The Activity was “Active”.

What about the Activity (Homo sapiens [9]) of the same molecule?
The Activity was “Non-toxic”.

And the Activity (Hepatitis C virus [10])?
Its Activity is “Active”.

What about the EC50 (Hepatitis C virus [11]) of the same molecule?
The EC50 was 77 nM.

And the Activity (Homo sapiens [12])?
The Activity was “Non-toxic”.

And the Kd [13]?
Its Kd is 4.1 nM.

What about the Activity (Hepatitis C virus [14]) of the same molecule?
The Activity was “Active”.

What about the Drug metabolism (Homo sapiens [15]) of the same molecule?
The Drug metabolism was “Active”.

And the EC50 (Hepatitis C virus [16])?
Its EC50 is 113 nM.

What about the Activity (Homo sapiens [17]) of the same molecule?
Its Activity is “Non-toxic”.

What about the FC (Hepatitis C virus [18]) of the same molecule?
The FC was 3.3.

And the Activity (Hepatitis C virus [19])?
Its Activity is “Active”.

And the Activity (Homo sapiens [20])?
The Activity was “Non-toxic”.

And the CC50 at 72 h [21]?
The CC50 at 72 h was over 50000 nM.

And the FC (Hepatitis C virus [22])?
The FC was 3.4.

What about the Activity (Homo sapiens [23]) of the same molecule?
Its Activity is “Non-toxic”.

What about the Fu (Plasma) of the same molecule?
Its Fu is 0.3%.

What about the Activity (Homo sapiens [24]) of the same molecule?
Its Activity is “Non-toxic”.

And the EC50 (Hepatitis C virus [25])?
The EC50 was 166 nM.

What about the EC50 (Hepatitis C virus [26]) of the same molecule?
The EC50 was 88 nM.

And the Kd [27]?
The Kd was 4.1 nM.

What about the Activity (Homo sapiens [28]) of the same molecule?
Its Activity is “Toxic”.

What about the Activity (Hepatitis C virus [29]) of the same molecule?
Its Activity is “Active”.

And the CC50 at 72 h [30]?
The CC50 at 72 h was over 50000 nM.

And the CC50 [31]?
Its CC50 is 42100 nM.

And the Activity (Homo sapiens [32])?
Its Activity is “Non-toxic”.

What about the EC50 (Hepatitis C virus [33]) of the same molecule?
Its EC50 is over 28000 nM.
